Measurements reported in ChEMBL document CHEMBL3272198, “Preparation and in vitro antifungal activities of some quinolizidine derived hemiaminals and beta-tert-amino sulfides” (1976).
Activity calls are given as the source filed them. The calls are words filed in the database; no cut-off is given here.

Assays:
Trichophyton rubrum = test: Antifungal activity against Trichophyton rubrum Castellani Sab.1112 at 40 to 80 ug/ml after 2 weeks; assay type: functional, organism-based
Summary of the method: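 Compound in aqueous HOAc/Me2SO was filter-sterilized and mixed into melted (50°) Sabouraud dextrose agar. Agar pH was 7.0-7.5 before addition and 6.0-6.5 after, giving final levels of 10-100 μg/ml. Quadrant plates were center-inoculated with a 2 × 2 mm piece of a 2-week-old mycelial culture, sealed and kept at 25°C. Colony expansion was measured weekly, with solvent and blank controls, in duplicate.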

Histoplasma capsulatum [1] = test: Antifungal activity against Histoplasma capsulatum Darling isolate 1106 at 1 ug/ml after 1 week (reference value: 14 mm); assay type: functional; details: Darling isolate 1106, 168 h, read-out: DIZ
Blastomyces dermatitidis [2] = test: Antifungal activity against Blastomyces dermatitidis Gilchrist & Stokes isolate 1107 at 1 ug/ml after 2 weeks (reference value: 35 mm); assay type: functional; details: Gilchrist & Stokes isolate 1107, 336 h, read-out: DIZ
Summary of the method: (§1)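 Mycelial phase grown on Sabouraud dextrose agar at 25°C. Agar pH was set to 6 before the test solution was added and was 5.0-5.5 after. Test solutions contained HOAc and Me2SO, and solvent and blank controls were included. Each quadrant was center-inoculated with a 2 × 2 mm piece of a 2-week-old mycelial culture. Colony diameter was measured weekly for 3 weeks and reported as total increments (mm). Duplicates were run.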

Blastomyces dermatitidis [3] = test: Antifungal activity against Blastomyces dermatitidis Gilchrist & Stokes isolate 1099 at 1 ug/ml after 1 week (reference value: 14 mm); assay type: functional; details: Gilchrist & Stokes isolate 1099, 168 h, read-out: DIZ; summary of the method: as §1
Histoplasma capsulatum [4] = test: Antifungal activity against Histoplasma capsulatum Darling isolate 1098 at 1 ug/ml after 1 week (reference value: 12 mm); assay type: functional; details: Darling isolate 1098, 168 h, read-out: DIZ
Histoplasma capsulatum [5] = test: Antifungal activity against Histoplasma capsulatum Darling isolate 1106 at 1 ug/ml after 3 weeks (reference value: 31 mm); assay type: functional; details: Darling isolate 1106, 504 h, read-out: DIZ
Blastomyces dermatitidis [6] = test: Antifungal activity against Blastomyces dermatitidis Gilchrist & Stokes isolate 1099 at 1 ug/ml after 2 weeks (reference value: 27 mm); assay type: functional; details: Gilchrist & Stokes isolate 1099, 336 h, read-out: DIZ; summary of the method: as §1
Histoplasma capsulatum [7] = test: Antifungal activity against Histoplasma capsulatum Darling isolate 1098 at 1 ug/ml after 2 weeks (reference value: 21 mm); assay type: functional; details: Darling isolate 1098, 336 h, read-out: DIZ
Blastomyces dermatitidis [8] = test: Antifungal activity against Blastomyces dermatitidis Gilchrist & Stokes isolate 1107 at 1 ug/ml after 3 weeks (reference value: 40 mm); assay type: functional; details: Gilchrist & Stokes isolate 1107, 504 h, read-out: DIZ; summary of the method: as §1
Histoplasma capsulatum [9] = test: Antifungal activity against Histoplasma capsulatum Darling isolate 1106 at 1 ug/ml after 2 weeks (reference value: 25 mm); assay type: functional; details: Darling isolate 1106, 336 h, read-out: DIZ

SMILES	diameter of the inhibition zone (DIZ) (Trichophyton rubrum)	zone of inhibition at 1 µg/mL (Histoplasma capsulatum [1]) [mm]	zone of inhibition at 1 µg/mL (Blastomyces dermatitidis [2]) [mm]	zone of inhibition at 1 µg/mL (Blastomyces dermatitidis [3]) [mm]	zone of inhibition at 1 µg/mL (Histoplasma capsulatum [4]) [mm]	zone of inhibition at 1 µg/mL (Histoplasma capsulatum [5]) [mm]	zone of inhibition at 1 µg/mL (Blastomyces dermatitidis [6]) [mm]	zone of inhibition at 1 µg/mL (Histoplasma capsulatum [7]) [mm]	zone of inhibition at 1 µg/mL (Blastomyces dermatitidis [8]) [mm]	zone of inhibition at 1 µg/mL (Histoplasma capsulatum [9]) [mm]
C[C@@H]1CC[C@@H](c2ccoc2)N2C(O)[C@@](C)(Sc3ccccc3)CC[C@@H]12 (stereo not given in full)	Active	–	–	–	–	–	–	–	–	–
C[C@@H]1[C@H](O)[C@@H](C)/C=C/C=C/C=C/C=C/C=C/C=C/C=C/[C@H](O[C@@H]2O[C@H](C)[C@@H](O)[C@H](N)[C@@H]2O)C[C@@H]2O[C@](O)(C[C@@H](O)C[C@@H](O)[C@H](O)CC[C@@H](O)C[C@@H](O)CC(=O)O[C@H]1C)C[C@H](O)[C@H]2C(=O)O [AMPHOTERICIN B]	–	9	19	7	9	24	10	19	32	18
